In the RNAGym collection of RNA variant scans (doi:10.1126/science.aae0568):
Fewer inactive variants are shown than the library holds.

B1: tRNA (parent)
chain: GUUCCGUUGGCGUAAUGGUAACGCGUCUCCCUCCUAAGGAGAAGACUGCGGGUUCGAGUCCCGUACGGAACG

Variants of: B1
Test: yeast fitness relative to wild type (ratio to wild type); higher = fitter; tRNA-Arg(CCU), competitive growth, 37 C, YPD
Summary of the method: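 For this measurement, the tRNA-Arg(CCU) gene was varied by chemical synthesis at a 3% per-site mutation rate across 69 sites, and each variant was placed at the native genomic locus in Saccharomyces cerevisiae. The pooled strains went through a 24-hour competition in YPD at 37°C in six parallel replicates, with amplicons from start and end populations read by 100-nucleotide paired-end sequencing. Darwinian fitness relative to wild type followed from the change in each genotype's frequency. Genotypes needed ≥ 100 starting reads, and estimates < 0.5 were set to 0.5.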

U16A A21G C34A C49G C62U and U16A C27G A42U U53C cannot be ordered by yeast fitness: ≤ 0.5 for the first, ≤ 0.5 for the second.

Compared with U16C C34G, U16C C34U is higher in yeast fitness: 0.609 for the first, 0.759 for the second.

Going from U16C A36U G63A to U16C A20U C30U G39C A45G A69C, the yeast fitness falls from 0.772 to 0.592.

First: U16C A20U C24U C49A
Second: U16A G48C C55G G67C A70U
The yeast fitness of the first is lower: ≤ 0.5 for the first, 0.604 for the second.

Compared with U16A A20G C34U G56C, U16A G23A C33A is higher in yeast fitness: 0.509 for the first, 0.644 for the second.

First: U16A C60G C61G G68C
Second: U16C C27G C29U U54C
The yeast fitness of the first is lower: ≤ 0.5 for the first, 0.568 for the second.

Going from U16A G58A G67U to U16C A21U, the yeast fitness rises from ≤ 0.5 to 0.756.

Going from U16C C22U A65U to A15U U35A A43U C46U, the yeast fitness rises from ≤ 0.5 to 0.695.

Going from A15U U26A C31A to A15U U19A A20G A40U A43U, the yeast fitness rises from ≤ 0.5 to 0.542.

Compared with U16C C29A C55G A70U, A15U U16A C27G is higher in yeast fitness: ≤ 0.5 for the first, 0.59 for the second.

Compared with U16C G18A C24G A45U, A15U G38C is higher in yeast fitness: ≤ 0.5 for the first, 0.699 for the second.

U16C C29G U53A and U16A A37U G56A C62A A69G cannot be ordered by yeast fitness: ≤ 0.5 for the first, ≤ 0.5 for the second.

U16C C22G C27G U53C C61A G68A and U16A U32C C34U cannot be ordered by yeast fitness: ≤ 0.5 for the first, ≤ 0.5 for the second.

Going from U16A C27G C46G G67A to U16A C55G C61U, the yeast fitness falls from 0.505 to ≤ 0.5.

First: U16A C31A G67U
Second: U16C C61U
The yeast fitness of the first is lower: ≤ 0.5 for the first, 0.93 for the second.

Compared with U16A G56A, U16A C60A C62U is lower in yeast fitness: 0.875 for the first, 0.609 for the second.

First: U16C A42G
Second: U16A C34A A36C A37G G56C C66A
The yeast fitness of the first is higher: 0.904 for the first, ≤ 0.5 for the second.

First: U16C C55A
Second: U16C C55G
The yeast fitness of the first is lower: 0.664 for the first, 0.669 for the second.

U16C G18C A42G and A15U G38C G39A A43C C61U cannot be ordered by yeast fitness: ≤ 0.5 for the first, ≤ 0.5 for the second.

U16A G17A C34U C66U A70U and U16A G17A C22G C61U cannot be ordered by yeast fitness: ≤ 0.5 for the first, ≤ 0.5 for the second.

U16C C24G G44A C60U G67C and A15U U28A G68C cannot be ordered by yeast fitness: ≤ 0.5 for the first, ≤ 0.5 for the second.

U16A C27U G38A and U16A C22G C61U A65G cannot be ordered by yeast fitness: ≤ 0.5 for the first, ≤ 0.5 for the second.

Compared with A15U G38C G50C C60U, U16C C22U A70U is higher in yeast fitness: ≤ 0.5 for the first, 0.572 for the second.

U16A G25C A40C C49U and U16C C33U A36C A45C U64G cannot be ordered by yeast fitness: ≤ 0.5 for the first, ≤ 0.5 for the second.

U16A G23C U26A C29U A42U G48A G67A and U16C A40C A57G C61U cannot be ordered by yeast fitness: ≤ 0.5 for the first, ≤ 0.5 for the second.

First: U16A C46G
Second: U16A G50C A65G
The yeast fitness of the first is higher: 0.951 for the first, ≤ 0.5 for the second.

U16C C31U C33U G63C and U16C A20C A36U C61U cannot be ordered by yeast fitness: ≤ 0.5 for the first, ≤ 0.5 for the second.

Going from A15U U16A A21C C33G to A15U G18C G23C C24G, the yeast fitness falls from 0.558 to ≤ 0.5.

Compared with U16A G17A A20G C22G C61U G68C, U16C C60G is higher in yeast fitness: 0.559 for the first, 0.658 for the second.

Compared with U16A C49U, U16C G17C A21C C66U G68A is lower in yeast fitness: 0.946 for the first, ≤ 0.5 for the second.

First: U16A C33G C49A
Second: A15U G23A C24G C29U C61A A69G
The yeast fitness of the first is higher: 0.537 for the first, ≤ 0.5 for the second.

First: U16C G25A U28C G52C
Second: A15U G56A
The yeast fitness of the first is lower: ≤ 0.5 for the first, 0.727 for the second.

Compared with U16A C24U C29A, A15U U54A is lower in yeast fitness: 0.57 for the first, 0.53 for the second.

U16A G39C U54C C55U and U16A C34G U47A G52C cannot be ordered by yeast fitness: ≤ 0.5 for the first, ≤ 0.5 for the second.

First: A15U G56C G67U
Second: U16A A21U A42U
The yeast fitness of the first is lower: ≤ 0.5 for the first, 0.591 for the second.

Going from U16C C31U C33A C34G U35A G52A G67A to U16A G41A A69C, the yeast fitness rises from ≤ 0.5 to 0.631.

First: U16A A57U C66U
Second: A15U U59C C62A
The yeast fitness of the first is higher: 0.528 for the first, ≤ 0.5 for the second.

U16A C29G C31G C62U A69C and A15U U47G A57C cannot be ordered by yeast fitness: ≤ 0.5 for the first, ≤ 0.5 for the second.

Compared with U16A C34A A40U G44A, U16C A65G A70C is higher in yeast fitness: ≤ 0.5 for the first, 0.786 for the second.

Compared with A15U G67C, A15U G67A is lower in yeast fitness: 0.657 for the first, 0.654 for the second.

Going from A15U U16C to A15U U16A, the yeast fitness falls from 0.893 to 0.705.

First: U16C C24U C29A U32A C46G A57C
Second: U16A A21G C27G C46U
The yeast fitness of the first is lower: 0.522 for the first, 0.566 for the second.

U16A C22U U26C G67A and A15U G23C C33A cannot be ordered by yeast fitness: ≤ 0.5 for the first, ≤ 0.5 for the second.

Going from U16A C60U to U16C A37C, the yeast fitness falls from 0.805 to 0.678.

Compared with U16C A37U, A15U G18A C27A is higher in yeast fitness: 0.683 for the first, 1.03 for the second.

Going from U16A G51A to U16A C22U G48A, the yeast fitness falls from 0.752 to 0.631.

Going from A15U U19A A20G A40U A43U C60G C62U to U16A C24U G44C C61U C66U, the yeast fitness falls from 0.518 to ≤ 0.5.

First: U16A C34U
Second: U16A C24G A43C
The yeast fitness of the first is higher: 0.663 for the first, 0.512 for the second.

U16A C29G C30U A40U A70G and U16C A37C C55G C62U cannot be ordered by yeast fitness: ≤ 0.5 for the first, ≤ 0.5 for the second.

U16C C24U C30U and A15U U19C U47C A65G G68C cannot be ordered by yeast fitness: ≤ 0.5 for the first, ≤ 0.5 for the second.

A15U G56A C61G C66U and U16A C60A G67C cannot be ordered by yeast fitness: ≤ 0.5 for the first, ≤ 0.5 for the second.

A15U U19A A20G G41A C60G A65G and U16C G18A C24G A45U C62A cannot be ordered by yeast fitness: ≤ 0.5 for the first, ≤ 0.5 for the second.

First: A15U U64C A65G
Second: U16C C60G A65G
The yeast fitness of the first is higher: 0.528 for the first, ≤ 0.5 for the second.

First: A15U U32G G44A G50A U54A
Second: A15U G68C
The yeast fitness of the first is lower: ≤ 0.5 for the first, 0.671 for the second.

A15U G25C G67A and U16A A21C A45U C60U G67C cannot be ordered by yeast fitness: ≤ 0.5 for the first, ≤ 0.5 for the second.

U16A C30G C34G A42U C66U and U16C G18C C24U A40U C55U U59A cannot be ordered by yeast fitness: ≤ 0.5 for the first, ≤ 0.5 for the second.

Going from A15U U47A A57U to U16C A21C A37G C55A, the yeast fitness falls from 0.719 to ≤ 0.5.

Compared with U16A C24G C46U G50C C55U A57U C62G A70U, A15U G51A is higher in yeast fitness: ≤ 0.5 for the first, 0.722 for the second.

First: A15U G51C
Second: U16C A43G
The yeast fitness of the first is lower: 0.555 for the first, 1.13 for the second.

Compared with A15U U19A G41C C55G C66G, A15U U26A C29G G50A C61G G63C is higher in yeast fitness: ≤ 0.5 for the first, 0.57 for the second.

Going from U16C A40U A65U to A15U G38C G39A A43C C60G A65C, the yeast fitness falls from 0.588 to 0.559.

First: U16A G25C G48A U59A
Second: U16A C24U C62U
The yeast fitness of the first is lower: ≤ 0.5 for the first, 0.692 for the second.

Going from U16A A70C to U16A A70U, the yeast fitness rises from 0.897 to 1.03.

First: U16A G17C A43U A45C C46A
Second: U16A C30G G44C A65C
The yeast fitness of the first is higher: 0.613 for the first, ≤ 0.5 for the second.

First: U16C C24U U53C C60G
Second: A15U U16G C55A A57C U59C A65G
The yeast fitness of the first is higher: 0.559 for the first, ≤ 0.5 for the second.

First: U16C A40U A57C A70U
Second: A15U G52C
The yeast fitness of the first is higher: 0.585 for the first, ≤ 0.5 for the second.

Compared with A15U G52A, U16A C34A U64C is lower in yeast fitness: 0.606 for the first, 0.513 for the second.

First: U16A C49U G67A
Second: U16A G56C A57U C60U
The yeast fitness of the first is higher: 0.67 for the first, ≤ 0.5 for the second.

First: U16A A21G C34U
Second: U16C C30G
The yeast fitness of the first is lower: ≤ 0.5 for the first, 0.708 for the second.

Going from U16C C30A to U16A A21G C27G G68C, the yeast fitness falls from 0.834 to ≤ 0.5.

U16A C33U A45G C49A U53A and U16C A40U G52A C55A G56C cannot be ordered by yeast fitness: ≤ 0.5 for the first, ≤ 0.5 for the second.

Compared with U16C A21U C30U C34G A36C, U16A G48A is higher in yeast fitness: ≤ 0.5 for the first, 0.896 for the second.

First: U16A G48C
Second: U16A C30G A37C
The yeast fitness of the first is higher: 0.967 for the first, ≤ 0.5 for the second.

U16A C24G G51A and A15U U32A G50A G51A G56C C61G C62U cannot be ordered by yeast fitness: ≤ 0.5 for the first, ≤ 0.5 for the second.

A15U U32A G44A A65C and A15U U16A C22G C60U cannot be ordered by yeast fitness: ≤ 0.5 for the first, ≤ 0.5 for the second.

U16C C24U C30U C62A and U16A U32C A37U C49A C60U G68C cannot be ordered by yeast fitness: ≤ 0.5 for the first, ≤ 0.5 for the second.

First: U16A U19C C61A A65U
Second: U16A A40G
The yeast fitness of the first is lower: 0.6 for the first, 0.913 for the second.

Compared with U16A C31A A69U, U16A A42C is higher in yeast fitness: 0.62 for the first, 0.854 for the second.

U16C A21G G63C and A15U U35A G50C A65C cannot be ordered by yeast fitness: ≤ 0.5 for the first, ≤ 0.5 for the second.

Going from U16A U19A to U16A U19C, the yeast fitness rises from 0.952 to 1.03.

Going from U16C C46G C55G C60G to U16A C27G, the yeast fitness falls from 0.615 to 0.548.

Going from U16A U32C A42U to U16A C62U A69G, the yeast fitness rises from 0.637 to 0.922.

U16A G39C and U16A G18C G48C are the same in yeast fitness: 0.646 for the first, 0.646 for the second.

In the case of U16A A36U C46A, the yeast fitness is reported as ≤ 0.5.
